In paper PMC4764504 (Journal of medicinal chemistry, 2015):
Several values for one entry are separate records, joined by “and”; a condition that tells them apart may be missing. Equal values may be shown once.

Columns and labels:
[1] = tested on: mice with intracranial DBT gliomas; experiment: Small animal PET/CT imaging in mice with intracranial DBT gliomas; type: in vivo, mouse; conditions: PET; for SUV tumor uptake: intracranial DBT tumor
Outline: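 Four male BALB/c mice carried intracranial DBT gliomas (1 × 10⁴ cells, right mid-cerebrum) and were imaged 14 days after implantation. Under 1% isoflurane–oxygen, each received ~55 μCi (~2.04 MBq) of ⁷⁶Br-labelled test compound by tail vein in 0.9% saline. Imaging was dynamic PET/CT for 0–60 min, then 15-min static scans at 3 and 24 h. Read-out was SUV. Tumors were confirmed afterwards by H&E on fixed brains.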

DBT glioma cells = experiment: Competitive amino acid cell uptake assays; type: cell-based, mouse; conditions: 60 s, 37 °C
Outline: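 Mouse DBT glioma cells were seeded at 1 × 10⁵ cells/well and grown 48 h in 10% FBS DMEM under 5% CO₂. Cells were washed twice in 37 °C buffer, then exposed for 60 s at 37 °C, pH 7.40, to the radiotracer. Buffers were Na phosphate-buffered saline or choline-substituted Na-free buffer. Controls had 10 mM sucrose; BCH was 10 mM. Cells were washed with ice-cold buffer, lysed in 0.2% SDS/0.2 M NaOH, γ-counted, and normalized to added activity and BCA protein. Values are % of control, triplicate × two plates.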

[2] = tested on: BALB/c Mice with Subcutaneous Flank DBT Tumors; experiment: Whole body biodistribution in mice with subcutaneous DBT gliomas; type: in vivo, mouse; conditions: for biodistribution, tumor uptake: subcutaneous DBT tumor
Outline: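 Male BALB/c mice carried subcutaneous flank DBT tumors (5 × 10⁵ cells) and were used at day 14. Under 1% isoflurane–oxygen, each received ~56 μCi (2.07 MBq) of ⁷⁶Br-labelled or 45 μCi (1.67 MBq) of ¹²³I-labelled test compound by tail vein in 0.9% saline. Mice were killed at 5 min, 30 min, 1, 3 and 24 h (n = 4 per time). Tissues were weighed and γ-counted with decay correction, giving % ID/g.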

[3] = 50–60 min (summed) after injection

tumor/brain SUV ratio [1, 3]: 1.70 ± 0.26
tumor/brain SUV ratio ([1]; 3 h after injection): 2.67 ± 0.15
tumor/brain SUV ratio ([1]; 24 h after injection): 3.05 ± 0.30
SUV tumor uptake [1, 3]: 0.63 ± 0.06
SUV tumor uptake ([1]; 3 h after injection): 0.70 ± 0.13
biodistribution, blood ([2]; 5 min after i.v. injection): 5.75 ± 0.44 % ID/g
biodistribution, blood ([2]; 30 min after i.v. injection): 1.66 ± 0.16 % ID/g
biodistribution, blood ([2]; 1 h after i.v. injection): 1.22 ± 0.19 % ID/g
biodistribution, blood ([2]; 3 h after i.v. injection): 0.87 ± 0.44 % ID/g
biodistribution, blood ([2]; 24 h after i.v. injection): 0.37 ± 0.04 % ID/g
biodistribution, bone ([2]; 5 min after i.v. injection): 2.13 ± 0.43 % ID/g
biodistribution, bone ([2]; 30 min after i.v. injection): 1.95 ± 0.29 % ID/g
biodistribution, bone ([2]; 1 h after i.v. injection): 1.18 ± 0.64 % ID/g
biodistribution, bone ([2]; 3 h after i.v. injection): 0.46 ± 0.20 % ID/g
biodistribution, bone ([2]; 24 h after i.v. injection): 0.1 ± 0.04 % ID/g
biodistribution, brain ([2]; 5 min after i.v. injection): 0.54 ± 0.04 % ID/g
biodistribution, brain ([2]; 30 min after i.v. injection): 0.42 ± 0.02 % ID/g
biodistribution, brain ([2]; 1 h after i.v. injection): 0.38 ± 0.04 % ID/g
biodistribution, brain ([2]; 3 h after i.v. injection): 0.31 ± 0.06 % ID/g
biodistribution, brain ([2]; 24 h after i.v. injection): 0.09 ± 0.01 % ID/g
biodistribution, fat ([2]; 5 min after i.v. injection): 1.36 ± 0.38 % ID/g
biodistribution, fat ([2]; 30 min after i.v. injection): 0.85 ± 0.71 % ID/g
biodistribution, fat ([2]; 1 h after i.v. injection): 0.31 ± 0.20 % ID/g
biodistribution, fat ([2]; 3 h after i.v. injection): 0.17 ± 0.04 % ID/g
biodistribution, fat ([2]; 24 h after i.v. injection): 0.04 ± 0.01 % ID/g
biodistribution, heart ([2]; 5 min after i.v. injection): 2.92 ± 0.29 % ID/g
biodistribution, heart ([2]; 30 min after i.v. injection): 2.21 ± 0.18 % ID/g
biodistribution, heart ([2]; 1 h after i.v. injection): 1.67 ± 0.27 % ID/g
biodistribution, heart ([2]; 3 h after i.v. injection): 0.67 ± 0.15 % ID/g
biodistribution, heart ([2]; 24 h after i.v. injection): 0.13 ± 0.02 % ID/g
biodistribution, kidney ([2]; 5 min after i.v. injection): 47.50 ± 4.26 % ID/g
biodistribution, kidney ([2]; 30 min after i.v. injection): 8.95 ± 0.91 % ID/g
biodistribution, kidney ([2]; 1 h after i.v. injection): 5.49 ± 0.98 % ID/g
biodistribution, kidney ([2]; 3 h after i.v. injection): 1.29 ± 0.43 % ID/g
biodistribution, kidney ([2]; 24 h after i.v. injection): 0.23 ± 0.02 % ID/g
biodistribution, liver (all) ([2]; 5 min after i.v. injection): 4.57 ± 0.27 % ID/g
biodistribution, liver (all) ([2]; 30 min after i.v. injection): 1.63 ± 0.33 % ID/g
biodistribution, liver (all) ([2]; 1 h after i.v. injection): 1.03 ± 0.48 % ID/g
biodistribution, liver (all) ([2]; 3 h after i.v. injection): 0.34 ± 0.09 % ID/g
biodistribution, liver (all) ([2]; 24 h after i.v. injection): 0.1 ± 0.02 % ID/g
biodistribution, lung ([2]; 5 min after i.v. injection): 6.20 ± 0.41 % ID/g
biodistribution, lung ([2]; 30 min after i.v. injection): 1.73 ± 0.16 % ID/g
biodistribution, lung ([2]; 1 h after i.v. injection): 1.15 ± 0.22 % ID/g
biodistribution, lung ([2]; 3 h after i.v. injection): 0.54 ± 0.07 % ID/g
biodistribution, lung ([2]; 24 h after i.v. injection): 0.27 ± 0.05 % ID/g
biodistribution, muscle ([2]; 5 min after i.v. injection): 1.54 ± 0.18 % ID/g
biodistribution, muscle ([2]; 30 min after i.v. injection): 1.75 ± 0.77 % ID/g
biodistribution, muscle ([2]; 1 h after i.v. injection): 0.98 ± 0.12 % ID/g
biodistribution, muscle ([2]; 3 h after i.v. injection): 0.4 ± 0.20 % ID/g
biodistribution, muscle ([2]; 24 h after i.v. injection): 0.08 ± 0.01 % ID/g
brain uptake, fold higher than with [^123I]8 ([2]; normal brain, through 3 h after injection): 2- to 3 fold
biodistribution, pancreas ([2]; 30 min after i.v. injection): 24.35 ± 4.06 % ID/g
biodistribution, pancreas ([2]; 1 h after i.v. injection): 14.31 ± 8.12 % ID/g
biodistribution, pancreas ([2]; 3 h after i.v. injection): 2.48 ± 1.17 % ID/g
biodistribution, pancreas ([2]; 24 h after i.v. injection): 0.17 ± 0.02 % ID/g
biodistribution, spleen ([2]; 5 min after i.v. injection): 8.20 ± 0.71 % ID/g
biodistribution, spleen ([2]; 30 min after i.v. injection): 4.05 ± 0.55 % ID/g
biodistribution, spleen ([2]; 1 h after i.v. injection): 2.30 ± 0.82 % ID/g
biodistribution, spleen ([2]; 3 h after i.v. injection): 0.59 ± 0.21 % ID/g
biodistribution, spleen ([2]; 24 h after i.v. injection): 0.18 ± 0.03 % ID/g
biodistribution, tumor uptake ([2]; 5 min after i.v. injection): 2.5 ± 0.64 % ID/g and 2.52 ± 0.64 % ID/g
biodistribution, tumor uptake ([2]; 30 min after i.v. injection): 3.8 ± 0.95 % ID/g and 3.79 ± 0.95 % ID/g
biodistribution, tumor uptake ([2]; 1 h after i.v. injection): 3.7 ± 0.4 % ID/g and 3.72 ± 0.43 % ID/g
biodistribution, tumor uptake ([2]; 3 h after i.v. injection): 1.65 ± 0.40 % ID/g
biodistribution, tumor uptake ([2]; 24 h after i.v. injection): 0.25 ± 0.03 % ID/g
maximal tumor uptake ([2]; subcutaneous DBT tumors, around 30 min to an hour postinjection): 3.7–3.8 % ID/g
biodistribution, thyroid ([2]; thyroid, 5 min after i.v. injection): 3.60 ± 0.69 % ID/g
thyroid uptake ([2]; thyroid, 5 min after injection): 3.6 ± 0.7 % ID/organ
biodistribution, thyroid ([2]; thyroid, 30 min after i.v. injection): 1.63 ± 0.12 % ID/g
biodistribution, thyroid ([2]; thyroid, 1 h after i.v. injection): 1.26 ± 0.18 % ID/g
biodistribution, thyroid ([2]; thyroid, 3 h after i.v. injection): 0.53 ± 0.08 % ID/g
biodistribution, thyroid ([2]; thyroid, 24 h after i.v. injection): 0.17 ± 0.06 % ID/g
Compound: C[C@](N)(/C=C/[76Br])C(=O)O [[^76Br]5, (S)-amino-2-methyl-4-[^76Br]-bromo-3-(E)-butenoic acid]
uptake relative to control (DBT glioma cells; Na BCH condition (BCH 10 mM, system L inhibitor, sodium buffer)): 43 ± 8.5%
uptake compared to sodium control (DBT glioma cells; choline + BCH (sodium-free, Cho-BCH)): 25 ± 4.1%
uptake compared to the sodium control (DBT glioma cells; choline control (sodium-free, Cho-sucrose)): 46 ± 10%
uptake relative to the control (DBT glioma cells; in the presence of MeAIB (10 mM, system A inhibitor), sodium buffer): 56 ± 12%
biodistribution, pancreas ([2]; 5 min after i.v. injection): 27.0 ± 7.2 % ID/g and 27.04 ± 7.15 % ID/g
